INS promoter act: activators of insulin promoter-driven GFP, primary screen, imaging, TRM-6 cells, eGFP reporter, cell count | AID 1296, 2008 | actives 0.81% (n = 130,000) | plate-scaled: unstimulated 0, stimulated control 100 | activation, % at 2 µM;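 active = activation at 2 µM above a set limit, confirmed on inspection of the cell images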;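 note: share of cells whose green reporter signal exceeds an intensity cutoff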
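material = TRM-6 human fetal islet cells, insulin promoter–eGFP reporter | input = 1,000 TRM-6 cells seeded per well | benchmarks = stimulated versus unstimulated wells as plate controls | measured by = automated fluorescence imaging of paraformaldehyde-fixed, Hoechst-counterstained cells, green channel | schedule = compound exposure 48 h, 37 °C | reagent = tamoxifen at 0.75 µM added at seeding for reporter induction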
An asterisk follows results filed as active; + = active, no number; [ ] = dose if it differs, or a comment. Many of the other results were omitted from the sample, so hits are more common in it than they were.

SMILES	INS promoter act
Cc1cccc(C(=O)NCC(=O)N2CC(=O)Nc3ccccc32)c1	-4
COc1ccc(-n2c(Cn3c(=O)sc4ccccc43)nnc2SC)cc1	12
CC(C)CCN1CCNC(=O)C1CC(=O)Nc1ccc(F)cc1 (stereo unspecified)	186*
CC1(C)CC(=O)C2=C(C1)Nc1cc3c(cc1C2c1ccc(F)cc1)OCO3 (stereo unspecified)	100*
O=C(CSc1ncccc1C(=O)O)c1cccc(C(F)(F)F)c1	0
Cc1ccc(C(=O)Nc2nc(=O)n(C(=O)c3ccccc3Cl)s2)cc1	84*
NC(=S)Nn1c(-c2ccccc2)nc2ccccc2c1=O	3
O=C(COC(=O)CNC(=O)c1ccccc1F)Nc1cccc(S(=O)(=O)N2CCCCCC2)c1	114
CN(c1ccc(OCC(=O)N2CCC(C(N)=O)CC2)cc1)S(=O)(=O)c1cccs1	3
CCCc1cc(=O)[nH]c(-n2[nH]c3c(c2=O)CCCC3)n1	4
COc1cc(C2C3CN(C)CC=C3C(C#N)=C(N)C2(C#N)C#N)ccc1OC(C)C (stereo unspecified)	257*
CCn1c(SC/C=C/c2ccccc2)nnc1-c1cccs1	191
Cc1cc(NC(=O)CSc2nc3ccsc3c(=O)n2NC(=O)c2ccccc2)no1	436*
CN(C)c1ccc(NC(=O)c2cccc(N3C(=O)C4C5C=CC(C5)C4C3=O)c2)cc1 (stereo unspecified)	-80
COc1ccc(NC(=O)/C=C/c2ccccc2)c([N+](=O)[O-])c1	-9
COc1ccc(/C(=C/c2ccc(OC(F)F)c(OC)c2)C(=O)O)cc1OC	-7
N#CC1=C(N)Oc2n[nH]c(-c3cccs3)c2C1C1CCCCC1 (stereo unspecified)	110*
Cc1c(NC(=O)C(C)OC(=O)CCC2CCCC2)c(=O)n(-c2ccccc2)n1C (stereo unspecified)	8
C=CCn1c(=S)[nH]c2sccc2c1=O	0
CC(=O)Nc1ccc2c(CN3C(=O)NC(C)(c4ccc(C)cc4)C3=O)cc(=O)oc2c1 (stereo unspecified)	0
CC(=O)Nc1ccc(-c2csc(NCc3ccco3)n2)cc1	3
Cn1c(=O)c(NCCc2ccccc2)c2c3c(cccc31)C(=O)c1ccccc1-2	170*[may fluoresce]
Cc1ccccc1-n1cnnc1SCC(=O)N1CCN(c2ccccc2)CC1	131
COCCCN(C(=S)Nc1cccc(Cl)c1)C(C)c1ccncc1 (stereo unspecified)	5
Cc1nc2ccc([N+](=O)[O-])cc2s1	8
SMILES	INS promoter act
NC(=O)C1CCN(CC(=O)NC2CCCc3ccccc32)CC1 (stereo unspecified)	-4
Cn1c(Cn2c(=O)sc3ccccc32)nnc1SCC(=O)Nc1ccccc1	12
COc1cc(/C=N/NC(=O)c2ccoc2C)cc(OC)c1OC	3
COCc1cc(C)nc(SCC[N+](C)(C)CC(=O)c2ccccc2)c1C#N	7
COc1ccc(N(CC(=O)N2CCCCC2)S(=O)(=O)c2ccccc2)c(OC)c1	0
C=CCNC(=S)N1CCC(C(=O)c2ccc(OC)cc2)CC1	3
CC(C)NC(=O)c1cc2ccccc2o1	-27
CCOc1ccc(N2C(=O)C3C(c4ccc(O)cc4)NC(CCSC)(C(=O)OC)C3C2=O)cc1 (stereo unspecified)	0
CC1CCN(C(=O)CSc2nncn2C)CC1	3
Cc1ccccc1NC(=O)c1cccc2nc3ccccc3nc12	233*
CCN(Cc1ccccc1)C(=O)C1CCN(CC2CC=CCC2)CC1 (stereo unspecified)	8
Fc1ccc(NCc2n[nH]c(=S)n2Cc2ccccc2)cc1	0
CCc1cc(C(=O)O)c(NC(=O)c2cc(OC)c(OC)c(OC)c2)s1	-7
CC(C)(C)OC(=O)N[C@@H](Cc1ccccc1)c1nnc(SCC(=O)c2ccc(Cl)cc2)o1	507*
CCCCn1c(CN(C)Cc2ccccc2)nc2c1c(=O)n(C)c(=O)n2C	-71
Cc1nc2c(c3c1[nH]c1ccccc13)C(O)CC(C)(C)C2 (stereo unspecified)	-100
Cc1ccc(-n2c(-c3cccc(C)c3)n[nH]c2=S)cc1	-7
CC(C)(C)OC(=O)N[C@@H](Cc1c[nH]c2ccccc12)c1nnc(SCC(N)=O)o1	0
Cc1cccc(N(C(=O)Cn2nnc3ccccc32)C(C(=O)NCc2ccco2)c2ccncc2)c1C (stereo unspecified)	9
COc1ccc(Br)cc1CNC(=O)C1CCN(S(=O)(=O)N2CCCCC2)CC1	169*
CC(=O)NCc1ccc(C(=O)CSc2nnc(-c3ccncc3)n2Cc2ccccc2)o1	-4
COc1ccc(CCn2c(N3CCOCC3)nc3c2c(=O)[nH]c(=O)n3C)cc1	100*
Fc1ccc(C2c3[nH]c4ccccc4c3CCN2Cc2cccn2-c2ncccn2)cc1 (stereo unspecified)	-7
O=C(NC(=S)Nc1nc2ccccc2s1)c1cccs1	-7
O=C(c1ccc(S(=O)(=O)Cc2ccccc2F)c([N+](=O)[O-])c1)N1CCCC1	0
SMILES	INS promoter act
CC(C(=O)N1CCOCC1)N1C(=O)c2ccccc2C1=O (stereo unspecified)	282
CCC(C)(C)NC(=O)C1CCN(S(=O)(=O)c2cccs2)CC1	+[fluoresces]
CCCn1c(SCC(=O)c2cc(C)ccc2C)n[nH]c1=O	100*
Cc1nnc(NC(=O)c2cccc(NC(=O)C(C)C)c2)s1	-5
Cc1cc(SCC(=O)c2cc3ccccc3o2)nc2ccccc12	8
CCN(CC)C(=O)C(Cc1ccccc1)N1C(=O)c2ccccc2C1=O (stereo unspecified)	4
NS(=O)(=O)c1ccc(NC(=O)C2COc3ccccc3O2)cc1 (stereo unspecified)	4
C=CCN(C)NC(=S)Nc1ccccc1	-4
Cc1ccc(C(=O)Nc2ccc3c(c2)OCO3)cc1	5
FC(F)(F)c1nc(-c2cccs2)ncc1-c1nnnn1-c1ccc(Cl)cc1	3
CCOC(=O)C1CCN(C(=O)Nc2ccc(OC)c(OC)c2)CC1	2
CCCC(=O)NC(c1ccco1)c1cc([N+](=O)[O-])c2cccnc2c1O (stereo unspecified)	7
O=S(=O)(c1ccccc1F)N1CCN(Cc2nc3ccccc3[nH]2)CC1	-2
CCn1c(CC(=O)Nc2ccccc2)nnc1SCC(=O)Nc1ccccc1C(=O)OC	-8
Clc1ccc(CN2C3=NCCCN3c3ccccc32)cc1	136*
O=C(CSc1ccc(-c2ccco2)nn1)Nc1ccccc1	-75
CCCCNC(=O)CCN1N=C(c2ccccc2)CCC1=O	136
CCNC(=O)c1ccccc1CCc1ccccc1	5
CN(C)S(=O)(=O)c1ccc(Oc2ccccc2)cc1	475*
Cc1ccsc1/C=N\NC(=O)c1cc(C(C)(C)C)[nH]n1	0
c1ccc(-c2onc3cc4c(cc23)OCCO4)cc1	8
Cc1ccc(S(=O)(=O)N2CCCC(C(=O)NC3=NCCS3)C2)cc1 (stereo unspecified)	6
Cc1cnc(C)c(N(C)NC(=S)Nc2ccccc2)n1	485*
CCOC(=O)C(/C=C(\C#N)C(=O)OCC)=C(/N)N1CCN(c2ccccc2)CC1	-7
CC(C)(C)NS(=O)(=O)c1cccc(S(=O)(=O)c2cccc(S(=O)(=O)NC(C)(C)C)c2)c1	10
COc1ccccc1CNC(=O)C(CCSC)NS(=O)(=O)c1ccc2c(c1)oc(=O)n2C (stereo unspecified)	164*
Cc1cc([N+](=O)[O-])nn1CC(=O)NCc1ccco1	0
O=C1c2ccccc2C(=O)N1OCCOCCOCCBr	3
CCn1c(=O)c(C(=O)CN2CCOCC2)c(N)n(Cc2ccccc2)c1=O	-10
COc1cccc(CNC(=O)CCC2CCCN(Cc3cc4ccccc4o3)C2)c1 (stereo unspecified)	104

Screening results deposited in PubChem BioAssay by Columbia University Molecular Screening Center.
